For the assay, the target named is Sodium-dependent noradrenaline transporter (Homo sapiens, UniProt P23975). Nature of the assay: Displacement of [3H]nisoxetine from human NET expressed in COS7 cells. Type of assay: cell-based. To be noted: COS-7. The procedure, abridged:
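Membranes from COS-7 cells transfected with human NET were incubated with [3H]nisoxetine (4.3 nM) with or without peptide (1 nM to 100 μM, triplicate) for 1 h at RT. Filter-retained radioactivity was counted by liquid scintillation, and values are given as pIC50. Data are means of 2–5 experiments in triplicate; peptide concentration was set by calibrated HPLC at 214 nm.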

Active and inactive are the calls of the source. The rule behind the calls is not given here. Where a SMILES comes first, the peptide text is derived from it. Bridges are numbered along the chain shown (N, C = ends). [ ]: non-standard residue; d: D form. Pro(3S-OH) = O=C(O)[C@H]1NCC[C@@H]1O; pGlu = O=C1CC[C@@H](C(=O)O)N1

Sequence of Sodium-dependent noradrenaline transporter (P23975 whole entry): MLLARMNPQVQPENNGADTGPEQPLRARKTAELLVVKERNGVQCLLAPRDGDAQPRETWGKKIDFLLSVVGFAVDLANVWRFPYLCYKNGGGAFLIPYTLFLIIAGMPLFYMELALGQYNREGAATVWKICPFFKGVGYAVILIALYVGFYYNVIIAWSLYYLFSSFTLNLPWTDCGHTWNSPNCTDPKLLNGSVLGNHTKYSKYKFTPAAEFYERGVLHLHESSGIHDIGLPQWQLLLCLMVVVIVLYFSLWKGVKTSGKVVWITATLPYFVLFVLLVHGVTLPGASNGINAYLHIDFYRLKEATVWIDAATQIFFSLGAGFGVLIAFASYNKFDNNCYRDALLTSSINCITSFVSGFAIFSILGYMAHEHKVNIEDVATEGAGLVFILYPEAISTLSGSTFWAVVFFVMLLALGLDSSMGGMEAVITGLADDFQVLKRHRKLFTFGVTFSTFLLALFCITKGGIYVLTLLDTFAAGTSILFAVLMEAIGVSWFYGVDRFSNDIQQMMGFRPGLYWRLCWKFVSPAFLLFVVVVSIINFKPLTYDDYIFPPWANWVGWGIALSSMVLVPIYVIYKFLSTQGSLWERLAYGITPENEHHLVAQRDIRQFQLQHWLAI

Take `CC(C)C[C@@H]1NC(=O)[C@H](CCCCN)NC(=O)[C@H](Cc2ccc(O)cc2)NC(=O)CNC(=O)[C@@H]2CSSC[C@H](NC1=O)C(=O)N[C@@H](Cc1cnc[nH]1)C(=O)N1CC[C@H](O)[C@H]1C(=O)N[C@H](C(=O)O)CSSC[C@@H](NC(=O)[C@@H](NC(=O)CNC(=O)[C@@H]1CCC(=O)N1)C(C)C)C(=O)N2`: the result was inactive.
The entry for `COc1ccc(C[C@H]2NC(=O)[C@H](Cc3cnc[nH]3)NC(=O)[C@@H]3CSSC[C@H](NC(=O)[C@@H](NC(=O)[C@@H](NC(=O)CNC(=O)[C@@H]4CCC(=O)N4)C(C)C)CSSC[C@@H](C(=O)O)NC2=O)C(=O)NCC(=O)N[C@@H](Cc2ccc(O)cc2)C(=O)N[C@@H](CCCCN)C(=O)N[C@@H](CC(C)C)C(=O)N3)cc1` is “Active”; for `CC(C)[C@H](NC(=O)CNC(=O)[C@@H]1CCC(=O)N1)C(=O)N[C@H]1CSSC[C@@H](C(=O)O)NC(=O)[C@@H]2[C@@H](O)CCN2C(=O)[C@H](Cc2cnc[nH]2)NC(=O)[C@@H]2CSSC[C@H](NC1=O)C(=O)NCC(=O)N[C@@H](Cc1ccc(O)cc1)C(=O)N[C@@H](CCCCN)C(=O)N[C@@H](C1CCCCC1)C(=O)N2` it is “Active”.
The entry for `COc1ccc(C[C@@H]2NC(=O)CNC(=O)[C@@H]3CSSC[C@H](NC(=O)[C@H](CC(C)C)NC(=O)[C@H](CCCCN)NC(=O)[C@H](Cc4ccc(O)cc4)NC2=O)C(=O)N[C@@H](Cc2c[nH]c4ccccc24)C(=O)N2CC[C@H](O)[C@H]2C(=O)N[C@H](C(=O)O)CSSC[C@H](NC(=O)[C@@H](NC(=O)CNC(=O)[C@@H]2CCC(=O)N2)C(C)C)C(=O)N3)cc1` ([pGlu]GVCCGY(Me)YKLCW[Pro(3S-OH)]C-OH; disulfide 4-14, 5-11) is “Active”; for `CC(C)C[C@@H]1NC(=O)[C@H](CCCCN)NC(=O)[C@H](CCCCN)NC(=O)CNC(=O)[C@@H]2CSSC[C@H](NC1=O)C(=O)N[C@@H](Cc1cnc[nH]1)C(=O)N1CC[C@H](O)[C@H]1C(=O)N[C@H](C(=O)O)CSSC[C@H](NC(=O)[C@@H](NC(=O)CNC(=O)[C@@H]1CCC(=O)N1)C(C)C)C(=O)N2` ([pGlu]GVCCGKKLCH[Pro(3S-OH)]C-OH; disulfide 4-13, 5-10) it is “inactive”.
The entry for `CC(C)C[C@@H]1NC(=O)[C@H](CCCCN)NC(=O)[C@H](CC2CCCCC2)NC(=O)CNC(=O)[C@@H]2CSSC[C@H](NC1=O)C(=O)N[C@@H](Cc1cnc[nH]1)C(=O)N1CC[C@H](O)[C@H]1C(=O)N[C@H](C(=O)O)CSSC[C@H](NC(=O)[C@@H](NC(=O)CNC(=O)[C@@H]1CCC(=O)N1)C(C)C)C(=O)N2` is “inactive”.
As to `CC(C)C[C@@H]1NC(=O)[C@H](CCCCN)NC(=O)[C@H](Cc2ccc(O)cc2)NC(=O)CNC(=O)[C@@H]2CSSC[C@H](NC1=O)C(=O)N[C@@H](Cc1cnc[nH]1)C(=O)N[C@H](CC(=O)O)C(=O)N[C@H](C(=O)O)CSSC[C@H](NC(=O)[C@@H](NC(=O)CNC(=O)[C@@H]1CCC(=O)N1)C(C)C)C(=O)N2`, the result was inactive.
With `CC(C)C[C@@H]1NC(=O)[C@H](CCCCN)NC(=O)[C@H](Cc2ccc(O)cc2)NC(=O)CNC(=O)[C@@H]2CSSC[C@H](NC1=O)C(=O)N[C@@H](CCCNC(=N)N)C(=O)N1CC[C@H](O)[C@H]1C(=O)N[C@H](C(=O)O)CSSC[C@H](NC(=O)[C@@H](NC(=O)CNC(=O)[C@@H]1CCC(=O)N1)C(C)C)C(=O)N2` the entry was “Active”.
Consider `CC(C)C[C@@H]1NC(=O)[C@H](CCCCN)NC(=O)[C@H](Cc2ccc(O)cc2)NC(=O)CNC(=O)[C@@H]2CSSC[C@H](NC1=O)C(=O)N[C@@H](Cc1cnc[nH]1)C(=O)N1CC[C@H](O)[C@H]1C(=O)N[C@@H](C(=O)O)CSSC[C@H](NC(=O)[C@@H](NC(=O)CNC(=O)[C@@H]1CCC(=O)N1)C(C)C)C(=O)N2`, for which the outcome was inactive.
In the case of `CC(C)C[C@@H]1NC(=O)[C@H](CCCCN)NC(=O)[C@H](Cc2ccc(O)cc2)NC(=O)CNC(=O)[C@@H]2CSSC[C@H](NC1=O)C(=O)N[C@@H](Cc1ccco1)C(=O)N1CC[C@H](O)[C@H]1C(=O)N[C@H](C(=O)O)CSSC[C@H](NC(=O)[C@@H](NC(=O)CNC(=O)[C@@H]1CCC(=O)N1)C(C)C)C(=O)N2`, the result was Active.
For `CC(C)C[C@@H]1NC(=O)[C@H](CCCCN)NC(=O)[C@@H](Cc2ccc(O)cc2)NC(=O)CNC(=O)[C@@H]2CSSC[C@H](NC1=O)C(=O)N[C@@H](Cc1cnc[nH]1)C(=O)N1CC[C@H](O)[C@H]1C(=O)N[C@H](C(=O)O)CSSC[C@H](NC(=O)[C@@H](NC(=O)CNC(=O)[C@@H]1CCC(=O)N1)C(C)C)C(=O)N2`, the outcome was inactive.
Turning to `CC(C)C[C@@H]1NC(=O)[C@H](CCCCN)NC(=O)[C@H](C(c2ccccc2)c2ccccc2)NC(=O)CNC(=O)[C@@H]2CSSC[C@H](NC1=O)C(=O)N[C@@H](Cc1cnc[nH]1)C(=O)N1CC[C@H](O)[C@H]1C(=O)N[C@H](C(=O)O)CSSC[C@H](NC(=O)[C@@H](NC(=O)CNC(=O)[C@@H]1CCC(=O)N1)C(C)C)C(=O)N2`, the result was inactive.
The entry for `COc1ccc(C[C@@H]2NC(=O)CNC(=O)[C@@H]3CSSC[C@H](NC(=O)[C@H](CC(C)C)NC(=O)[C@H](CCCCN)NC2=O)C(=O)N[C@@H](Cc2cnc[nH]2)C(=O)N2CC[C@H](O)[C@H]2C(=O)N[C@H](C(=O)O)CSSC[C@H](NC(=O)[C@@H](NC(=O)CNC(=O)[C@@H]2CCC(=O)N2)C(C)C)C(=O)N3)cc1` is “Active”.
Turning to `CC(C)C[C@@H]1NC(=O)[C@H](CCCCN)NC(=O)[C@H](Cc2ccc(O)cc2)NC(=O)CNC(=O)[C@@H]2CSSC[C@H](NC1=O)C(=O)N[C@@H](Cc1cnc[nH]1)C(=O)N1CC[C@H](O)[C@H]1C(=O)N[C@@H](C(=O)O)CSSC[C@@H](NC(=O)[C@@H](NC(=O)CNC(=O)[C@@H]1CCC(=O)N1)C(C)C)C(=O)N2`, the outcome was Active.
The entry for `CC(C)C[C@@H]1NC(=O)CNC(=O)[C@@H]2CSSC[C@H](NC(=O)[C@H](CC(C)C)NC(=O)[C@H](CCCCN)NC1=O)C(=O)N[C@@H](Cc1cnc[nH]1)C(=O)N1CC[C@H](O)[C@H]1C(=O)N[C@H](C(=O)O)CSSC[C@H](NC(=O)[C@@H](NC(=O)CNC(=O)[C@@H]1CCC(=O)N1)C(C)C)C(=O)N2` ([pGlu]GVCCGLKLCH[Pro(3S-OH)]C-OH; disulfide 4-13, 5-10) is “inactive”; for `CC(C)C[C@@H]1NC(=O)[C@H](CCCCN)NC(=O)[C@H](Cc2ccc(O)cc2)NC(=O)CNC(=O)[C@@H]2CSSC[C@H](NC1=O)C(=O)N[C@@H](Cc1c[nH]c3ccccc13)C(=O)N1CC[C@H](O)[C@H]1C(=O)N[C@H](C(=O)O)CSSC[C@H](NC(=O)[C@@H](NC(=O)CNC(=O)[C@@H]1CCC(=O)N1)C(C)C)C(=O)N2` ([pGlu]GVCCGYKLCW[Pro(3S-OH)]C-OH; disulfide 4-13, 5-10) it is “Active”.
With `CC(C)C[C@@H]1NC(=O)[C@H](CCCCN)NC(=O)[C@H](Cc2ccccc2)NC(=O)CNC(=O)[C@@H]2CSSC[C@H](NC1=O)C(=O)N[C@@H](Cc1cnc[nH]1)C(=O)N1CC[C@H](O)[C@H]1C(=O)N[C@H](C(=O)O)CSSC[C@H](NC(=O)[C@@H](NC(=O)CNC(=O)[C@@H]1CCC(=O)N1)C(C)C)C(=O)N2` ([pGlu]GVCCGFKLCH[Pro(3S-OH)]C-OH; disulfide 4-13, 5-10) the entry was “inactive”; with `CCCC[C@@H]1NC(=O)[C@H](CCCCN)NC(=O)[C@H](Cc2ccc(O)cc2)NC(=O)CNC(=O)[C@@H]2CSSC[C@H](NC1=O)C(=O)N[C@@H](Cc1cnc[nH]1)C(=O)N1CC[C@H](O)[C@H]1C(=O)N[C@H](C(=O)O)CSSC[C@H](NC(=O)[C@@H](NC(=O)CNC(=O)[C@@H]1CCC(=O)N1)C(C)C)C(=O)N2`, “Active”.
With `CC(C)C[C@@H]1NC(=O)[C@H](CCCCN)NC(=O)[C@H](Cc2ccc(O)cc2)NC(=O)CNC(=O)[C@@H]2CSSC[C@H](NC1=O)C(=O)N[C@@H](Cc1cccnc1)C(=O)N1CC[C@H](O)[C@H]1C(=O)N[C@H](C(=O)O)CSSC[C@H](NC(=O)[C@@H](NC(=O)CNC(=O)[C@@H]1CCC(=O)N1)C(C)C)C(=O)N2`, the result was Active.
The entry for `CC(C)C[C@@H]1NC(=O)[C@H](CCCCN)NC(=O)[C@H](CO)NC(=O)CNC(=O)[C@@H]2CSSC[C@H](NC1=O)C(=O)N[C@@H](Cc1cnc[nH]1)C(=O)N1CC[C@H](O)[C@H]1C(=O)N[C@H](C(=O)O)CSSC[C@H](NC(=O)[C@@H](NC(=O)CNC(=O)[C@@H]1CCC(=O)N1)C(C)C)C(=O)N2` ([pGlu]GVCCGSKLCH[Pro(3S-OH)]C-OH; disulfide 4-13, 5-10) is “inactive”; for `CC(C)C[C@@H]1NC(=O)[C@H](CCCCN)NC(=O)[C@H](Cc2ccc(O)cc2)NC(=O)CNC(=O)[C@@H]2CSSC[C@H](NC1=O)C(=O)N[C@@H](Cc1ccccc1)C(=O)N1CC[C@H](O)[C@H]1C(=O)N[C@H](C(=O)O)CSSC[C@H](NC(=O)[C@@H](NC(=O)CNC(=O)[C@@H]1CCC(=O)N1)C(C)C)C(=O)N2` ([pGlu]GVCCGYKLCF[Pro(3S-OH)]C-OH; disulfide 4-13, 5-10) it is “Active”; for `CC(C)C[C@@H]1NC(=O)[C@H](CCCCN)NC(=O)[C@H](Cc2ccc(O)cc2)NC(=O)CNC(=O)[C@H]2CSSC[C@@H](NC1=O)C(=O)N[C@@H](Cc1cnc[nH]1)C(=O)N1CC[C@H](O)[C@H]1C(=O)N[C@@H](C(=O)O)CSSC[C@@H](NC(=O)[C@@H](NC(=O)CNC(=O)[C@@H]1CCC(=O)N1)C(C)C)C(=O)N2` it is “inactive”.
Take `CC(C)C[C@@H]1NC(=O)[C@H](CCCCN)NC(=O)[C@H](Cc2ccc(O)cc2)NC(=O)CNC(=O)[C@@H]2CSSC[C@H](NC1=O)C(=O)N[C@@H](Cc1ccc(O)cc1)C(=O)N1CC[C@H](O)[C@H]1C(=O)N[C@H](C(=O)O)CSSC[C@H](NC(=O)[C@@H](NC(=O)CNC(=O)[C@@H]1CCC(=O)N1)C(C)C)C(=O)N2` ([pGlu]GVCCGYKLCY[Pro(3S-OH)]C-OH; disulfide 4-13, 5-10): the outcome was Active.
Consider `CC(C)C[C@@H]1NC(=O)[C@H](CCCCN)NC(=O)[C@H](Cc2cccs2)NC(=O)CNC(=O)[C@@H]2CSSC[C@H](NC1=O)C(=O)N[C@@H](Cc1cnc[nH]1)C(=O)N1CC[C@H](O)[C@H]1C(=O)N[C@H](C(=O)O)CSSC[C@H](NC(=O)[C@@H](NC(=O)CNC(=O)[C@@H]1CCC(=O)N1)C(C)C)C(=O)N2`, for which the result was inactive.

The values are drawn from ChEMBL document CHEMBL1154792, “chi-Conopeptide pharmacophore development: toward a novel class of norepinephrine transporter inhibitor (Xen2174) for pain” (J Med Chem, 2009).
